Laboratory results from paper PMC8314423 (Journal of medicinal chemistry, 2018).

Tests used:
[1] = biological target: SOS1-mediated nucleotide exchange on RAS (Homo sapiens, UniProt Q07889); assay: SOS1-mediated nucleotide exchange assay; format: biochemical
[2] = tested on: RAS-GTP levels in HeLa cells; assay: RAS-GTP levels in HeLa cells; format: cell-based; conditions: 10 min treatment; for change in RAS-GTP levels: up to 30 μM
In short: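 HeLa (WT KRAS) cells exposed to test compound for 10 min at concentrations up to 30 μM. RAS-GTP levels were measured together with the accompanying pERK1/2 T202/Y204 levels. EGF (50 ng/mL, 5 min) served as the positive control for pathway stimulation. Data are representative of two independent experiments.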

Sequence of SOS1-mediated nucleotide exchange on RAS (Q07889 564-1049 limits assumed): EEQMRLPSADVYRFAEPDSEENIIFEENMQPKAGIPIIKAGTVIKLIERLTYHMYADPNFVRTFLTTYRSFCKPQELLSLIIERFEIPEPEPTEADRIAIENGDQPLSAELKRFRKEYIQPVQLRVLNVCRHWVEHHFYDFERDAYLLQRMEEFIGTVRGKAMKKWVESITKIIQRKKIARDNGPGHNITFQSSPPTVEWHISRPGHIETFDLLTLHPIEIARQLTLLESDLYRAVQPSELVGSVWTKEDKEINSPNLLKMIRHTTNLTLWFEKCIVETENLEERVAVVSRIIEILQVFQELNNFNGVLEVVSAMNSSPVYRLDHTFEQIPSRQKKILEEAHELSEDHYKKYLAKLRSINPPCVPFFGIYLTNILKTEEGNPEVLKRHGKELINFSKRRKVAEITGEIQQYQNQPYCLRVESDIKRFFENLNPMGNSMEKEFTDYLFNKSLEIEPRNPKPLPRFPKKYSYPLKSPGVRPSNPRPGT
Sequence of SOS1-mediated nucleotide exchange on RAS (P01112 1-166 partner limits assumed): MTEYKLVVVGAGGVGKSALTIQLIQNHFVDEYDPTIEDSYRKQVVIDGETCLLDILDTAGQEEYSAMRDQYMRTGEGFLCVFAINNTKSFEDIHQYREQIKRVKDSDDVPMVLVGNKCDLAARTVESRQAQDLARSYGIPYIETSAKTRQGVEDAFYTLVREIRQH

Structure (SMILES) | change in RAS-GTP levels [2] | further results
Cc1cc2ncn(Cc3ccc(F)c(Cl)c3)c2cc1C [Compound 4, 1-(3-Chloro-4-fluorobenzyl)-5,6-dimethyl-1H-benzo[d]imidazole] |  | nucleotide exchange activation ([1]; in words): negligible nucleotide exchange activation
Cc1cc(Cn2c(N3CCNCC3)nc3ccc(Cl)cc32)cc(C)c1F [Compound 29, 6-Chloro-1-(4-fluoro-3,5-dimethylbenzyl)-2-(piperazin-1-yl)-1H-benzo[d]imidazole] |  | EC50 [1]: < 1 µM
Cc1cc(Cn2c(N3CCNCC3)nc3c(N4CCN(C)CC4)cc(Cl)cc32)cc(C)c1F [Compound 42, 6-Chloro-1-(4-fluoro-3,5-dimethylbenzyl)-4-(4-methylpiperazin-1-yl)-2-(piperazin-1-yl)-1H-benzo[d]imidazole] | substantial increases in RAS-GTP levels at 10–30 μM | lowest concentration inducing small increases in RAS-GTP [2]: 0.3 µM
Cc1cc(Cn2c(N3CCNCC3)nc3c(-c4cncnc4C)cc(Cl)cc32)cc(C)c1F [Compound 55, 6-Chloro-1-(4-fluoro-3,5-dimethylbenzyl)-4-(4-methylpyrimidin-5-yl)-2-(piperazin-1-yl)-1H-benzo[d]imidazole] | only modest increases in RAS-GTP levels | 
Cc1cc(Cn2c(N3CC4(CNC4)C3)nc3c(-c4cncnc4C)cc(Cl)cc32)cc(C)c1F [Compound 60, 6-Chloro-1-(4-fluoro-3,5-dimethylbenzyl)-4-(4-methylpyrimidin-5-yl)-2-(2,6-diazaspiro[3.3]heptan-2-yl)-1H-benzo[d]imidazole] | only modest increases in RAS-GTP levels | 
Cc1ncncc1-c1cc(Cl)cc2c1nc(N1CC3(CNC3)C1)n2Cc1ccc(F)cc1 [Compound 61, 6-Chloro-1-(4-fluorobenzyl)-4-(4-methylpyrimidin-5-yl)-2-(2,6-diazaspiro[3.3]heptan-2-yl)-1H-benzo[d]imidazole] | only modest increases in RAS-GTP levels | 
Cc1cc(Cn2c(N3CC4(CNC4)C3)nc3c(N4CCN(C)CC4)cc(Cl)cc32)cc(C)c1F [Compound 64, 6-Chloro-1-(4-fluoro-3,5-dimethylbenzyl)-4-(4-methylpiperazin-1-yl)-2-(2,6-diazaspiro[3.3]heptan-2-yl)-1H-benzo[d]imidazole] | substantial increases in RAS-GTP levels at 10–30 μM | lowest concentration inducing small increases in RAS-GTP [2]: 0.3 µM
